From ChEMBL document CHEMBL1131239, “Orally active benzamide antipsychotic agents with affinity for dopamine D2, serotonin 5-HT1A, and adrenergic alpha1 receptors” (J Med Chem, 1998)

Experiments:
[1] = target: T1, Adrenergic receptor alpha-1 (Rattus norvegicus, UniProt P15823+P23944+P43140); assay: Binding affinity against Alpha-1 adrenergic receptor from rat cerebral cortex; assay type: tissue-based
T1 sequence (P15823 whole entry): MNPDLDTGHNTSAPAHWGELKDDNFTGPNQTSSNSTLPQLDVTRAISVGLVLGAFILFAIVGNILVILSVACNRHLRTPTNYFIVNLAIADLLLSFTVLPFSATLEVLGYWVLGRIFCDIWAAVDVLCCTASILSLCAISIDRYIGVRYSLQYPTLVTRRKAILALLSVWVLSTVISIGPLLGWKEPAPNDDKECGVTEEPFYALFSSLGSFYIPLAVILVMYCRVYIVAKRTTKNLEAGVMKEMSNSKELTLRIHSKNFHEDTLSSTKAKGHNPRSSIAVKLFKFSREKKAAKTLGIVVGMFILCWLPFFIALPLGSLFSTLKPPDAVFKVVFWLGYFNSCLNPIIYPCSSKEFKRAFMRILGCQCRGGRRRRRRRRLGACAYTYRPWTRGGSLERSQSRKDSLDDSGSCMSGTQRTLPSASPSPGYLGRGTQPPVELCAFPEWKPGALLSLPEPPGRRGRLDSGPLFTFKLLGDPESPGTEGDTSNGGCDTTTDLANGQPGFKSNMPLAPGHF
T1 sequence (P23944 whole entry): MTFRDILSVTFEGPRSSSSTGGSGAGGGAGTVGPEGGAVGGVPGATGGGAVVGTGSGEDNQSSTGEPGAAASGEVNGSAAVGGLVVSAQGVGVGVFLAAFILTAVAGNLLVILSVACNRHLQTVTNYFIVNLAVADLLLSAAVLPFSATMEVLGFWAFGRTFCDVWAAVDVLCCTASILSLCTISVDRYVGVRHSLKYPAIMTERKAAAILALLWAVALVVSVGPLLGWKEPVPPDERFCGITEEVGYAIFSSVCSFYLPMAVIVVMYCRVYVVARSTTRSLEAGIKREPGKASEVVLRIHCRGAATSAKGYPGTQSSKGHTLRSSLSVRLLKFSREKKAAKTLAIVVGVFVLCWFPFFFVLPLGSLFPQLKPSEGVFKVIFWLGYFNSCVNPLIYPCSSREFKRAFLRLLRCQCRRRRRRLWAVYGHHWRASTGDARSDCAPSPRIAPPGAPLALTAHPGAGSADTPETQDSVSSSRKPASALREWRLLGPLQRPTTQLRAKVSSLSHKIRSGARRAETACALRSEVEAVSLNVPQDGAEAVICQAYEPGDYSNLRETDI
T1 sequence (P43140 whole entry): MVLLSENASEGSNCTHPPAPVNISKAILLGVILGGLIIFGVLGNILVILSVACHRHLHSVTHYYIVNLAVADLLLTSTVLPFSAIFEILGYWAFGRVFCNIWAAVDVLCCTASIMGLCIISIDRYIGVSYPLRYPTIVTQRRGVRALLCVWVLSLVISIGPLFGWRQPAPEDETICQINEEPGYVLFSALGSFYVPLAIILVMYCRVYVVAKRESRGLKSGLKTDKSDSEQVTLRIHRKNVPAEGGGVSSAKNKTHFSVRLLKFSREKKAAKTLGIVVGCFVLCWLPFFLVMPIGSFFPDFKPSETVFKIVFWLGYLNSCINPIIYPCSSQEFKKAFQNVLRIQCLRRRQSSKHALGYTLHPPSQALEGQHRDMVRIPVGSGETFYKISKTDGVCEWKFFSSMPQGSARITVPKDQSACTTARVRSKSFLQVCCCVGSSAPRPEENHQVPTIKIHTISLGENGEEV

[2] = test system: Rattus norvegicus; assay: compound was tested for antipsychotic activity by conditioned avoidance response(CAR) assay in rats with a pretreatment period of 30 min upon intra peritoneal administration at a concentration of 15 mg/kg; assay type: functional
In short: (§1)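 Trained rats (N = 4) were run in 1-h sessions on two consecutive days, with the experimenter blind to drug and dose. Fed rats had food and water until placed in the test chambers. Fasted rats had no food overnight before the experiment.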

[3] = test system: Rattus norvegicus; assay: compound was tested for antipsychotic activity by conditioned avoidance response(CAR) assay in rats with a pretreatment period of 30 min upon intra peritoneal administration at a concentration of 1 mg/kg.; assay type: functional; in short: as §1
[4] = test system: Rattus norvegicus; assay: Percent catalepsy in male Spargue-Dawley rat at pretreatment time 240 mins and when administered ip at dose 50 mg/kg (4/5L denotes that four rats out of five died during the course of experiment); assay type: functional; conditions: route intraperitoneal
In short: (§2)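 Catalepsy scored in groups of five rats per drug treatment, with the experimenter blind to drug and dose, in a quiet room. Each session included two control groups: saline (or vehicle) as negative control and haloperidol 2 mg/kg as positive control. Deaths during the experiment were recorded as lethality (e.g., 3/5L) in place of percent catalepsy.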

[5] = test system: Rattus norvegicus; assay: compound was tested for antipsychotic activity by conditioned avoidance response(CAR) assay in rats with a pretreatment period of 30 min upon intra peritoneal administration at a concentration of 13.4 mg/kg.; assay type: functional; in short: as §1
[6] = target: T2, 5-hydroxytryptamine receptor 1A (Rattus norvegicus, UniProt P19327); assay: Compound was evaluated for its binding affinity against 5-hydroxytryptamine 1A receptor from rat cerebral cortex; assay type: tissue-based
T2 sequence (P19327 whole entry): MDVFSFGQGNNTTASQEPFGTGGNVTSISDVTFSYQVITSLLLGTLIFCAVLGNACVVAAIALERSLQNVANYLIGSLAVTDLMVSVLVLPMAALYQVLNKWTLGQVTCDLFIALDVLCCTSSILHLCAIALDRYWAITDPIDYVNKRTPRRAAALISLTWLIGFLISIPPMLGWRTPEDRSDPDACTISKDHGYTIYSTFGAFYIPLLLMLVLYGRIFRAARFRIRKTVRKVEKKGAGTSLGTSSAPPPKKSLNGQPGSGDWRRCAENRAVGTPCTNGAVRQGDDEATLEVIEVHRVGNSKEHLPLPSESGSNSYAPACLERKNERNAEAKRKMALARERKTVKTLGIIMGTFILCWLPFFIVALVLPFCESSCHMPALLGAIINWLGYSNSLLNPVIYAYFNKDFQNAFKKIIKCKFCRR

[7] = test system: Rattus norvegicus; assay: Percent catalepsy in male Spargue-Dawley rat at pretreatment time 60 mins and when administered ip at dose 50 mg/kg (3/5L denotes that three rats out of five died during the course of experiment); assay type: functional; conditions: route intraperitoneal; in short: as §2
[8] = test system: Rattus norvegicus; assay: compound was tested for antipsychotic activity by conditioned avoidance response(CAR) assay in rats with a pretreatment period of 30 min upon intra peritoneal administration at a concentration of 7.5 mg/kg.; assay type: functional; in short: as §1
[9] = test system: Rattus norvegicus; assay: Percent catalepsy in male Spargue-Dawley rat at pretreatment time 60 mins and when administered po at dose 250 mg/kg; assay type: functional
In short: (§3)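 Catalepsy in rats, groups of five per drug treatment, scored blind to drug and dose. Each session included a saline or vehicle negative control and a haloperidol 2 mg/kg positive control. Deaths during the experiment were recorded in the catalepsy column as number dead out of five.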

[10] = test system: Rattus norvegicus; assay: compound was tested for antipsychotic activity by conditioned avoidance response(CAR) assay in rats with a pretreatment period of 30 min upon intra peritoneal administration; assay type: functional; in short: as §1
[11] = test system: Rattus norvegicus; assay: compound was tested for antipsychotic activity by conditioned avoidance response(CAR) assay in rats with a pretreatment period of 30 min upon peroral administration; assay type: functional; conditions: po; in short: as §1
[12] = test system: Rattus norvegicus; assay: compound was tested for antipsychotic activity by conditioned avoidance response(CAR) assay in rats with a pretreatment period of 60 min upon peroral administration; assay type: functional; conditions: po; in short: as §1
[13] = test system: Rattus norvegicus; assay: Percent catalepsy in male Spargue-Dawley rat at pretreatment time 240 mins and when administered ip at dose 100 mg/kg (3/5L denotes that three rats out of five died during the course of experiment); assay type: functional; conditions: route intraperitoneal; in short: as §2
[14] = test system: Rattus norvegicus; assay: Percent catalepsy in male Spargue-Dawley rat at pretreatment time 60 mins and when administered ip at dose 50 mg/kg; assay type: functional; conditions: route intraperitoneal; in short: as §3
[15] = test system: Rattus norvegicus; assay: compound was tested for antipsychotic activity by conditioned avoidance response(CAR) assay in rats with a pretreatment period of 120 min upon peroral administration; assay type: functional; conditions: po; in short: as §1
[16] = test system: Rattus norvegicus; assay: Percent catalepsy in male Spargue-Dawley rat at pretreatment time 240 mins and when administered po at dose 250 mg/kg; assay type: functional; in short: as §3
[17] = test system: Rattus norvegicus; assay: Percent catalepsy in male Spargue-Dawley rat at pretreatment time 240 mins and when administered ip at dose 50 mg/kg; assay type: functional; conditions: route intraperitoneal; in short: as §3
[18] = test system: Rattus norvegicus; assay: compound was tested for antipsychotic activity by conditioned avoidance response(CAR) assay in rats with a pretreatment period of 60 min upon peroral administration at a concentration of 10 mg/kg.; assay type: functional; conditions: route oral; in short: as §1
[19] = test system: Rattus norvegicus; assay: compound was tested for antipsychotic activity by conditioned avoidance response(CAR) assay in rats with a pretreatment period of 30 min upon intra peritoneal administration at a concentration of 15 mg/kg.; assay type: functional
[20] = test system: Rattus norvegicus; assay: compound was tested for antipsychotic activity by conditioned avoidance response(CAR) assay in rats with a pretreatment period of 30 min upon intra peritoneal administration at a concentration of 5 mg/kg.; assay type: functional
In short: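 Rat conditioned avoidance test modified from Martin et al. Trained rats (N = 4) were run in 1-h sessions on two consecutive days. Fed animals had food and water until placed in the test chambers. Dosing was ip with 30 min pretreatment, and activity was expressed as percent inhibition at the stated dose.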

[21] = test system: Rattus norvegicus; assay: Percent catalepsy in male Spargue-Dawley rat at pretreatment time 60 mins and administered ip at dose 50 mg/kg; assay type: functional; conditions: route intraperitoneal; in short: as §3
[22] = test system: Rattus norvegicus; assay: compound was tested for antipsychotic activity by conditioned avoidance response(CAR) assay in rats and pretreatment period of 60 min upon peroral administration; assay type: functional; conditions: po; in short: as §1
[23] = test system: Rattus norvegicus; assay: compound was tested for antipsychotic activity by conditioned avoidance response(CAR) assay in rats with a pretreatment period of 30 min upon intra peritoneal administration at a concentration of 5 mg/kg; assay type: functional; in short: as §1

O=C(c1cccc(CN2CCNCC2)c1)N1CCCCC1
Ki [1]: > 1000 nM | inhibition in vivo at 15 mg/kg [2]: -30.2%

CC(C)Oc1ccccc1N1CCN(Cc2cccc(C(=O)N3CCCC3)c2)CC1
inhibition in vivo at 1 mg/kg [3]: -44.8% | Ki [1]: 1.9 nM | Catalepsy [4]: 0% | inhibition in vivo at 13.4 mg/kg [5]: -79.4% | Ki [6]: 3.6 nM | Catalepsy [7]: 0% | inhibition in vivo at 7.5 mg/kg [8]: -98.3%

CC(C)Oc1ccccc1N1CCN(Cc2cccc(C(=O)N3CCCCCC3)c2)CC1
Catalepsy [9]: 32.5% | ED50 [10]: 0.85 mg/kg | ED50 [11]: 3.32 mg/kg | Ki [1]: 2.1 nM | ED50 [12]: 11.9 mg/kg | Catalepsy [13]: 0% | Catalepsy [14]: 27.8% | ED50 [15]: 15.4 mg/kg | Catalepsy [16]: 15.5% | Ki [6]: 0.6 nM | Catalepsy [17]: 24.1%

CC(C)Oc1ccccc1N1CCN(Cc2cccc(C(=O)N3CCc4ccccc43)c2)CC1
inhibition in vivo at 1 mg/kg [3]: -1.6% | Ki [1]: 1.7 nM | inhibition in vivo at 10 mg/kg [18]: -1.4% | Ki [6]: 3.4 nM | inhibition in vivo at 15 mg/kg [19]: -95.8%

COc1ccccc1N1CCN(Cc2cccc(C(=O)N3CCCCCC3)c2)CC1
inhibition in vivo at 5 mg/kg [20]: -94.6% | Ki [1]: 4.7 nM | Catalepsy [21]: 70% | Ki [6]: 0.46 nM

CC(C)Oc1ccccc1N1CCN(Cc2ccc(CN3CCCCC3=O)n2C)CC1 [RWJ-25730]
ED50 [22]: 34.7 mg/kg

CC(C)Oc1ccccc1N1CCN(Cc2cccc(S(=O)(=O)N3CCCCC3)c2)CC1
Ki [1]: 6.7 nM | inhibition in vivo at 5 mg/kg [23]: -6.7%
